Test results from ChEMBL document CHEMBL4177755, “Combating Drug-Resistant Fungi with Novel Imperfectly Amphipathic Palindromic Peptides” (J Med Chem, 2018).

Key:
[1] = Antibacterial activity against Salmonella pullorum ATCC 7913 after 24 hrs; type: functional, Salmonella enterica subsp. enterica serovar Pullorum; details: Salmonella enterica, ATCC 7913, 24 h
Summary of the method: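 Broth microdilution. Mid-log bacteria in MHB at a final (0.5−1) × 10^5 CFU/mL were mixed with equal volumes of peptide serially diluted in 0.2% BSA. Plates were incubated 24 h at 37 °C and read at A492. MIC is the lowest concentration inhibiting 95% of growth. Each test was repeated at least 3 times.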

Staphylococcus aureus [2] = assay: Antibacterial activity against Staphylococcus aureus ATCC 29213 after 24 hrs; type: functional; details: ATCC 29213, 24 h
Summary of the method: (§1)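 Modified NCCLS broth microdilution. Mid-log bacteria at (0.5−1) × 10^5 CFU/mL in MHB were mixed 1:1 with peptide serially diluted in 0.2% BSA and incubated 24 h at 37 °C. Absorbance was read at 492 nm; MIC is the lowest concentration inhibiting 95% of growth. At least 3 repeats.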

Staphylococcus aureus [3] = assay: Antibacterial activity against Staphylococcus aureus ATCC 25923 after 24 hrs; type: functional; details: ATCC 25923, 24 h; summary of the method: as §1
Escherichia coli [4] = assay: Bactericidal activity against Escherichia coli ATCC 25922; type: functional; details: read-out: MBC99.9
Summary of the method: (§2)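 Wells from the 24 h, 37 °C MHB microdilution plates (bacteria at a final (0.5−1) × 10^5 CFU/mL; peptide diluted in 0.2% BSA) were plated on agar and incubated overnight. MBC is the lowest concentration killing >99.9% of cells. Each test was reproduced at least 3 times.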

Salmonella typhimurium = assay: Bactericidal activity against Salmonella typhimurium ATCC 14028; type: functional, Salmonella enterica subsp. enterica serovar Typhimurium; details: Salmonella enterica, read-out: MBC99.9; summary of the method: as §2
[5] = Bactericidal activity against Salmonella pullorum ATCC 7913; type: functional, Salmonella enterica subsp. enterica serovar Pullorum; details: Salmonella enterica, read-out: MBC99.9; summary of the method: as §2
[6] = system: Staphylococcus epidermidis; assay: Bactericidal activity against Staphylococcus epidermidis ATCC 12228; type: functional; details: read-out: MBC99.9; summary of the method: as §2
Candida albicans [7] = assay: Antifungal activity against Candida albicans cgmcc 2.2086 after 48 hrs by broth microdilution method; type: functional; details: cgmcc 2.2086, 48 h
Summary of the method: (§3)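 Modified CLSI M27-A2 broth microdilution. Yeast at (0.5−1) × 10^3 CFU/mL in MOPS-buffered RPMI 1640 was mixed 1:1 with peptide serially diluted in 0.2% BSA and incubated 48 h at 28 °C. Absorbance was read at 492 nm; MIC is the lowest concentration inhibiting 95% of growth. Triplicate, three biological replicates.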

Candida albicans [8] = assay: Antifungal activity against Candida albicans SP3931 after 48 hrs by broth microdilution method; type: functional; details: SP3931, 48 h; summary of the method: as §3
Candida albicans [9] = assay: Antifungal activity against Candida albicans SP3903 after 48 hrs by broth microdilution method; type: functional; details: SP3903, 48 h; summary of the method: as §3
Candida albicans [10] = assay: Antifungal activity against Candida albicans SP3902 after 48 hrs by broth microdilution method; type: functional; details: SP3902, 48 h; summary of the method: as §3
Candida albicans [11] = assay: Antifungal activity against fluconazole-resistant Candida albicans 56452 after 48 hrs by broth microdilution method; type: functional; details: Candida albicans, 56452, 48 h; summary of the method: as §3
Candida albicans [12] = assay: Antifungal activity against fluconazole-resistant Candida albicans 56214 after 48 hrs by broth microdilution method; type: functional; details: Candida albicans, 56214, 48 h; summary of the method: as §3
Candida albicans [13] = assay: Antifungal activity against fluconazole-resistant Candida albicans 17546 after 48 hrs by broth microdilution method; type: functional; details: Candida albicans, 17546, 48 h; summary of the method: as §3
Candida tropicalis = assay: Antifungal activity against Candida tropicalis cgmcc 2.1975 after 48 hrs by broth microdilution method; type: functional; details: cgmcc 2.1975, 48 h
Summary of the method: (§4)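 Modified CLSI M27-A2 broth microdilution. Yeast were suspended in MOPS-buffered RPMI 1640 at a final (0.5−1) × 10^3 CFU/mL and mixed 1:1 with peptide serially diluted in 0.2% BSA. Plates were incubated 48 h at 28 °C and read at A492. MIC is the lowest concentration giving 95% inhibition. Run in triplicate with three biological replicates.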

Pichia kudriavzevii = assay: Antifungal activity against Candida krusei cgmcc 2.1857 after 48 hrs by broth microdilution method; type: functional; details: cgmcc 2.1857, 48 h; summary of the method: as §4
Candida parapsilosis [14] = assay: Antifungal activity against Candida parapsilosis cgmcc 2.3989 after 48 hrs by broth microdilution method; type: functional; details: Lodderomyces parapsilosis, cgmcc 2.3989, 48 h; summary of the method: as §4
Candida albicans [15] = assay: Fungicidal activity against Candida albicans SP3931 after 96 hrs; type: functional; details: SP3931, 96 h, read-out: MFC99.9
Summary of the method: (§5)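 After the 48 h, 28 °C broth microdilution in MOPS-buffered RPMI 1640 (inoculum (0.5−1) × 10^3 CFU/mL), 50 μL from each well was plated on YM agar for a further 48 h at 28 °C. MFC is the lowest concentration killing at least 99.9% of cells. Triplicate, three biological replicates.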

Candida albicans [16] = assay: Fungicidal activity against fluconazole-resistant Candida albicans 56214 after 96 hrs; type: functional; details: Candida albicans, 56214, 96 h; read-out: MFC99.9; summary of the method: as §5
Candida albicans [17] = assay: Fungicidal activity against Candida albicans 14936 after 96 hrs; type: functional; details: Candida albicans, 14936, 96 h; read-out: MFC99.9; summary of the method: as §5
Candida albicans [18] = assay: Fungicidal activity against fluconazole-resistant Candida albicans 17546 after 96 hrs; type: functional; details: Candida albicans, 17546, 96 h; read-out: MFC99.9; summary of the method: as §5
Candida parapsilosis [19] = assay: Fungicidal activity against Candida parapsilosis cgmcc 2.3989 after 96 hrs; type: functional; details: Lodderomyces parapsilosis, cgmcc 2.3989, 96 h; read-out: MFC99.9
Summary of the method: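 Wells from the 48 h, 28 °C RPMI 1640/MOPS microdilution plates were plated on YM agar and incubated a further 48 h at 28 °C. MFC is the lowest concentration killing at least 99.9% of cells. Run in triplicate with three biological replicates.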

Escherichia coli [20] = assay: Antibacterial activity against Escherichia coli ATCC 25922 after 18 hrs in presence of NaCl by broth dilution method; type: functional; details: ATCC 25922, 18 h
Escherichia coli [21] = assay: Antibacterial activity against Escherichia coli ATCC 25922 after 18 hrs in presence of KCl by broth dilution method; type: functional; details: ATCC 25922, 18 h
Escherichia coli [22] = assay: Antibacterial activity against Escherichia coli ATCC 25922 after 18 hrs in presence of MgCl2 by broth dilution method; type: functional; details: ATCC 25922, 18 h
Escherichia coli [23] = assay: Antibacterial activity against Escherichia coli ATCC 25922 after 18 hrs in presence of FeCl3 by broth dilution method; type: functional; details: ATCC 25922, 18 h
Candida albicans [24] = assay: Antifungal activity against Candida albicans cgmcc 2.2086 in presence of KCl by broth dilution method; type: functional
Candida albicans [25] = assay: Antifungal activity against Candida albicans cgmcc 2.2086 in presence of NH4Cl by broth dilution method; type: functional
Candida albicans [26] = assay: Antifungal activity against Candida albicans cgmcc 2.2086 in presence of FeCl3 by broth dilution method; type: functional
[27] = Cytotoxicity against mouse RAW264.7 cells assessed as cell viability at 2 to 64 uM after 24 hrs by MTT assay relative to control; type: cell-based; details: read-out: Activity
Summary of the method: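 MTT viability assay. RAW264.7 or HEK293T cells at (1.0−2.0) × 10^5 per well were exposed to a peptide concentration series for 24 h at 37 °C in 5% CO2. MTT was then added at 0.5 mg/mL final for 4 h; formazan was dissolved in DMSO and read at 570 nm. Results average three independent trials.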

H-WWRRWRRWW-NH2
MIC95 [1]: 8 µM | MIC95 (Staphylococcus aureus [2]): 4 µM | MIC95 (Staphylococcus aureus [3]): 4 µM | MBC (Escherichia coli [4]): 32 µM | MBC (Salmonella typhimurium): 16 µM | MBC [5]: 16 µM | MBC [6]: 8 µM | MIC95 (Candida albicans [7]): 8 µM | MIC95 (Candida albicans [8]): 16 µM | MIC95 (Candida albicans [9]): 4 µM | MIC95 (Candida albicans [10]): 8 µM | MIC95 (Candida albicans [11]): 8 µM | MIC95 (Candida albicans [12]): 4 µM | MIC95 (Candida albicans [13]): 2 µM | MIC95 (Candida tropicalis): 4 µM | MIC95 (Pichia kudriavzevii): 4 µM | MIC95 (Candida parapsilosis [14]): 32 µM | MFC (Candida albicans [15]): 32 µM | MFC (Candida albicans [16]): 8 µM | MFC (Candida albicans [17]): 8 µM | MFC (Candida albicans [18]): 4 µM | MFC (Candida parapsilosis [19]): 64 µM | MIC (Escherichia coli [20]): 8 µM | MIC (Escherichia coli [21]): 8 µM | MIC (Escherichia coli [22]): 4 µM | MIC (Escherichia coli [23]): 4 µM | MIC (Candida albicans [24]): 16 µM | MIC (Candida albicans [25]): 8 µM | MIC (Candida albicans [26]): 8 µM

H-RLLRRLRRLLR-NH2
viability at 24 h, up to 64 µM [27]: 70 to 80% | MIC95 [1]: 8 µM | MIC95 (Staphylococcus aureus [2]): 4 µM | MIC95 (Staphylococcus aureus [3]): 8 µM | MBC (Escherichia coli [4]): 16 µM | MBC (Salmonella typhimurium): 16 µM | MBC [5]: 32 µM | MBC [6]: 4 µM | MIC95 (Candida albicans [7]): 8 µM | MIC95 (Candida albicans [8]): 8 µM | MIC95 (Candida albicans [9]): 4 µM | MIC95 (Candida albicans [10]): 4 µM | MIC95 (Candida albicans [11]): 8 µM | MIC95 (Candida albicans [12]): 8 µM | MIC95 (Candida albicans [13]): 8 µM | MIC95 (Candida tropicalis): 2 µM | MIC95 (Pichia kudriavzevii): 4 µM | MIC95 (Candida parapsilosis [14]): 8 µM | MFC (Candida albicans [15]): 8 µM | MFC (Candida albicans [16]): 16 µM | MFC (Candida albicans [17]): 8 µM | MFC (Candida albicans [18]): 16 µM | MFC (Candida parapsilosis [19]): 16 µM | MIC (Escherichia coli [20]): 4 µM | MIC (Escherichia coli [21]): 4 µM | MIC (Escherichia coli [22]): 2 µM | MIC (Escherichia coli [23]): 16 µM | MIC (Candida albicans [24]): 16 µM | MIC (Candida albicans [25]): 4 µM | MIC (Candida albicans [26]): 8 µM

H-LLRRLRRLL-NH2
viability at 24 h, up to 64 µM [27]: 70 to 80% | MIC95 [1]: 32 µM | MIC95 (Staphylococcus aureus [2]): 64 µM | MIC95 (Staphylococcus aureus [3]): 16 µM | MBC (Escherichia coli [4]): 32 µM | MBC (Salmonella typhimurium): 32 µM | MBC [5]: 64 µM | MBC [6]: 16 µM | MIC95 (Candida albicans [7]): 32 µM | MIC95 (Candida albicans [8]): 32 µM | MIC95 (Candida albicans [9]): 16 µM | MIC95 (Candida albicans [10]): > 64 µM | MIC95 (Candida albicans [11]): 32 µM | MIC95 (Candida albicans [12]): 32 µM | MIC95 (Candida albicans [13]): 64 µM | MIC95 (Candida tropicalis): 4 µM | MIC95 (Pichia kudriavzevii): 8 µM | MIC95 (Candida parapsilosis [14]): > 64 µM | MFC (Candida albicans [15]): 32 µM | MFC (Candida albicans [16]): 32 µM | MFC (Candida albicans [17]): > 64 µM | MFC (Candida albicans [18]): > 64 µM | MFC (Candida parapsilosis [19]): > 64 µM | MIC (Escherichia coli [20]): 16 µM | MIC (Escherichia coli [21]): 16 µM | MIC (Escherichia coli [22]): 16 µM | MIC (Escherichia coli [23]): 16 µM | MIC (Candida albicans [24]): 64 µM | MIC (Candida albicans [25]): 32 µM | MIC (Candida albicans [26]): 64 µM

H-RFFRRFRRFFR-NH2
viability at 24 h, up to 64 µM [27]: 70 to 80% | MIC95 [1]: 4 µM | MIC95 (Staphylococcus aureus [2]): 8 µM | MIC95 (Staphylococcus aureus [3]): 4 µM | MBC (Escherichia coli [4]): 8 µM | MBC (Salmonella typhimurium): 8 µM | MBC [5]: 8 µM | MBC [6]: 4 µM | MIC95 (Candida albicans [7]): 8 µM | MIC95 (Candida albicans [8]): 8 µM | MIC95 (Candida albicans [9]): 4 µM | MIC95 (Candida albicans [10]): 8 µM | MIC95 (Candida albicans [11]): 8 µM | MIC95 (Candida albicans [12]): 8 µM | MIC95 (Candida albicans [13]): 4 µM | MIC95 (Candida tropicalis): 2 µM | MIC95 (Pichia kudriavzevii): 2 µM | MIC95 (Candida parapsilosis [14]): > 64 µM | MFC (Candida albicans [15]): 16 µM | MFC (Candida albicans [16]): 16 µM | MFC (Candida albicans [17]): 16 µM | MFC (Candida albicans [18]): 8 µM | MFC (Candida parapsilosis [19]): > 64 µM | MIC (Escherichia coli [20]): 8 µM | MIC (Escherichia coli [21]): 8 µM | MIC (Escherichia coli [22]): 2 µM | MIC (Escherichia coli [23]): 8 µM | MIC (Candida albicans [24]): 16 µM | MIC (Candida albicans [25]): 4 µM | MIC (Candida albicans [26]): 8 µM
